Values after ≈ are worked out from the molar mass of the structure shown. Active and inactive are the calls of the source. The calls are words filed in the database; no cut-off is given here.
What was measured:
Hemozoin = test: Inhibition of Beta-hematin assessed as bis-pyridyl-Fe(III)PPIX complex formation incubated for 5 hrs by NP40 detergent-mediated colorimetric assay
Plasmodium falciparum [1] = test: Inhibition of hemozoin formation in sorbitol-synchronized early ring stage plasmodium falciparum NF54 trophozoites assessed as decrease in free hemozoin level at 0.5 to 3 times EC50 incubated for 32 hrs by flow cytometry analysis; format: functional; conditions: DDE = dose-dependent effect
Plasmodium falciparum [2] = test: Antiplasmodial activity against Plasmodium falciparum 3D7 infected in human RBC assessed as parasite growth inhibition incubated for 48 hrs by 3H-hypoxanthine incorporation assay; format: functional, organism-based; conditions: 3D7, Erythrocyte
Plasmodium falciparum [3] = test: Antiplasmodial activity against Plasmodium falciparum NF54 expressing transgenic luciferase assessed as parasite kill rate at trophozoite stage incubated for 72 hrs by bioluminescence relative rate of kill (BRRoK) assay; format: functional, organism-based; conditions: RBC
[4] = (§1) Cytotoxicity against human HepG2 cells assessed as reduction in cell viability incubated for 72 hrs by CellTiter-Glo assay; format: toxicity, cell-based; conditions: HepG2 cells
Plasmodium falciparum [5] = test: Antiplasmodial activity against Plasmodium falciparum NF54 expressing transgenic luciferase assessed as parasite kill rate at trophozoite stage incubated for 6 hrs by bioluminescence relative rate of kill (BRRoK) assay; format: functional, organism-based; conditions: RBC
Plasmodium falciparum [6] = test: Inhibition of hemozoin formation in sorbitol-synchronized early ring stage plasmodium falciparum NF54 trophozoites assessed as decrease in free hemozoin-Fe level at 0.5 to 3 times EC50 incubated for 32 hrs by flow cytometry analysis; format: functional; conditions: DDE = dose-dependent effect
Plasmodium falciparum [7] = test: Inhibition of hemozoin formation in sorbitol-synchronized early ring stage plasmodium falciparum NF54 trophozoites assessed as increase in free heme level at 0.5 to 3 times EC50 incubated for 32 hrs by flow cytometry analysis; format: functional; conditions: DDE = dose-dependent effect
Plasmodium falciparum [8] = test: Antiplasmodial activity against asexual blood stage Plasmodium falciparum 3D7 infected in human RBC assessed as parasite growth inhibition incubated for 72 hrs by SYBR Green dye based fluorescence assay; format: functional, organism-based; conditions: Plasmodium falciparum, 3D7, Erythrocyte, 72 h
In short: (§2)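 Blood-stage cultures at 2% hematocrit, human O+ RBCs, RPMI 1640 + 25 mM HEPES, 0.5% Albumax-I, 23 mM bicarbonate, 92 μM hypoxanthine. Start at 0.5% parasitemia; 72 h at 37°C, 5% CO₂; freeze-thaw, then SYBR Green in saponin/Triton lysis buffer, 4 h RT dark; fluorescence ex 485/em 535 nm. 10-point curves, technical duplicates or triplicates, final 0.5% DMSO; four-parameter fit gives EC₅₀; mean ± std dev of biological replicates.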

Plasmodium falciparum [9] = test: Inhibition of hemozoin formation in sorbitol-synchronized early ring stage plasmodium falciparum NF54 trophozoites assessed as increase in free heme-Fe level at 0.5 to 3 times EC50 incubated for 32 hrs by flow cytometry analysis; format: functional; conditions: DDE = dose-dependent effect
[10] = Kinetic solubility of compound in PBS at pH 6.5 by HPLC analysis; format: physicochemical; conditions: read-out: Kinetic_solubility
Plasmodium falciparum [11] = test: Antiplasmodial activity against Plasmodium falciparum mature stage V gametocyte assessed as inhibition of female gametocyte formation by luciferase reporter assay; format: functional, organism-based
HepG2 = test: as §1; format: toxicity, cell-based; conditions: hepg2, 72 h
Plasmodium falciparum [12] = test: Antiplasmodial activity against drug resistant Plasmodium falciparum Dd2 infected in human RBC assessed as parasite growth inhibition incubated for 72 hrs by SYBR Green dye based fluorescence assay; format: functional, organism-based; conditions: Plasmodium falciparum, Dd2, Erythrocyte, 72 h; in short: as §2
[13] = Kinetic solubility of compound in PBS at pH 2 by HPLC analysis; format: physicochemical; conditions: read-out: Kinetic_solubility
Plasmodium falciparum [14] = test: Antiplasmodial activity against Plasmodium falciparum mature stage V gametocyte assessed as inhibition of male gametocyte formation at 25 uM by luciferase reporter assay; format: functional, organism-based
Plasmodium berghei = test: Antiplasmodial activity against liver stage Plasmodium berghei ANKA expressing GFP-Luc-SMCO infected in human HepG2-A16-CD81EGFP cells assessed as reduction in liver-stage development of luciferase-expressing parasite by luciferase reporter gene based bioluminescence assay; format: functional, organism-based
In short: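 Pb-Luc (P. berghei ANKA-GFP-Luc-SMCON) sporozoites infect HepG2-A16-CD81EGFP cells in phenol red-free DMEM with 5% FBS, glutamine, penicillin/streptomycin; compounds scored for blocking liver-stage development by luciferase signal.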

[15] = Metabolic stability in human liver microsomes assessed as intrinsic clearance per mg of protein at 1 uM incubated for 60 mins presence of NADPH regenerating buffer system by LC-MS analysis; format: ADME, Microsome; conditions: 1 h
Plasmodium falciparum [16] = test: Antiplasmodial activity against lab-derived MMV390048 resistant Plasmodium falciparum Dd2-Pfpi4K mutant infected in human RBC assessed as parasite growth inhibition incubated for 72 hrs by SYBR Green dye based fluorescence assay; format: functional, organism-based; conditions: Erythrocyte
Plasmodium falciparum [17] = test: Antiplasmodial activity against lab-derived DSM265 resistant Plasmodium falciparum Dd2-PfDHODH mutant infected in human RBC assessed as parasite growth inhibition incubated for 72 hrs by SYBR Green dye based fluorescence assay; format: functional, organism-based; conditions: Erythrocyte
Plasmodium falciparum [18] = test: Antiplasmodial activity against piperaquine and pyrimethamine resistant Plasmodium falciparum RF12 infected in human RBC assessed as parasite growth inhibition incubated for 72 hrs by SYBR Green dye based fluorescence assay; format: functional, organism-based; conditions: RF12, Erythrocyte
Plasmodium falciparum [19] = test: Antiplasmodial activity against Plasmodium falciparum NF54 infected in human RBC assessed as parasite growth inhibition incubated for 72 hrs by SYBR Green dye based fluorescence assay; format: functional, organism-based; conditions: NF54, Erythrocyte
Plasmodium falciparum [20] = test: Antiplasmodial activity against chloroquine resistant Plasmodium falciparum Dd2-GC03 mutant replaced with 3D7 pfcrt sequence at endogenous pfcrt Dd2 locus infected in human RBC assessed as parasite growth inhibition incubated for 72 hrs by SYBR Green dye based fluorescence assay; format: functional, organism-based; conditions: Erythrocyte
In short: (§3)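 Gene-edited Dd2 lines with the endogenous pfcrt locus replaced by zinc-finger nuclease editing. Concentration-response curves run with technical duplicates at each concentration; values are the average of two biological replicates, with std dev given where more replicates were collected.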

Plasmodium falciparum [21] = test: (§4) Antiplasmodial activity against chloroquine resistant Plasmodium falciparum Dd2-Dd2 mutant replaced with recombinant Dd2 sequence at endogenous pfcrt Dd2 locus infected in human RBC assessed as parasite growth inhibition incubated for 72 hrs by SYBR Green dye based fluorescence assay; format: functional, organism-based; conditions: Erythrocyte; in short: as §3
Plasmodium falciparum [22] = test: Antiplasmodial activity against chloroquine and pyrimethamine resistant Plasmodium falciparum K1 infected in human RBC assessed as parasite growth inhibition incubated for 72 hrs by SYBR Green dye based fluorescence assay; format: functional, organism-based; conditions: K1, Erythrocyte
Plasmodium falciparum [23] = test: Antiplasmodial activity against Plasmodium falciparum 3D7 assessed as parasite growth inhibition incubated for 48 hrs followed by compound washout further infected in RBC cells for 28 days by hemocrit analysis; format: functional, organism-based
Plasmodium falciparum [24] = test: Antiplasmodial activity against lab-derived […] resistant Plasmodium falciparum Dd2-PfeEF2 mutant infected in human RBC assessed as parasite growth inhibition incubated for 72 hrs by SYBR Green dye based fluorescence assay; format: functional, organism-based; conditions: Erythrocyte
Plasmodium falciparum [25] = test: as §4, with “chloroquine and piperaquine” for “chloroquine”, “Dd2-M343L” for “Dd2-Dd2”, “with endogenous pfcrt locus with the” for “with”, “sequence and the PPQ resistance-conferring M343L” for “sequence”; format: functional, organism-based; conditions: Erythrocyte; in short: as §3
Plasmodium falciparum [26] = test: Antiplasmodial activity against lab-derived ELQ300 resistant Plasmodium falciparum Dd2-PfCytB mutant infected in human RBC assessed as parasite growth inhibition incubated for 72 hrs by SYBR Green dye based fluorescence assay; format: functional, organism-based; conditions: Erythrocyte
Plasmodium falciparum [27] = test: Antiplasmodial activity against chloroquine and pyrimethamine resistant Plasmodium falciparum Dd2 infected in human RBC assessed as parasite growth inhibition incubated for 72 hrs by SYBR Green dye based fluorescence assay; format: functional, organism-based; conditions: Dd2, Erythrocyte
In short: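 O+ human RBCs at 2% hematocrit and 0.5% starting parasitemia, in RPMI 1640 with 25 mM HEPES, 0.5% Albumax-I, bicarbonate and hypoxanthine. Serial dilutions in triplicate, 0.5% DMSO final, 72 h at 37°C, 5% CO2. Frozen at −80°C, lysed with SYBR Green in saponin/Triton buffer for 4 h in the dark. Ex 485/em 535 nm. EC50 from four-parameter fit; biphasic fit where curves were biphasic.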

[28] = Inhibition of hemozoin formation in sorbitol-synchronized early ring stage plasmodium falciparum NF54 trophozoites assessed as fold increase in free heme-Fe level at 3 times EC50 incubated for 32 hrs by flow cytometry analysis; format: functional
In short: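 Trophozoites were saponin-released (0.05%), PBS-washed, counted by flow cytometry, then hypotonically lysed and sonicated. Heme was fractionated with HEPES, SDS, pyridine and NaOH and read as Fe(III)heme–pyridine absorbance against a heme standard curve (fg/cell). Three biological replicates; Student's t-test.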

Plasmodium falciparum [29] = test: Antiplasmodial activity against chloroquine, atovaquone and pyrimethamine resistant Plasmodium falciparum TM90C2B infected in human RBC assessed as parasite growth inhibition incubated for 72 hrs by SYBR Green dye based fluorescence assay; format: functional, organism-based; conditions: Erythrocyte
Plasmodium falciparum [30] = test: Antiplasmodial activity against chloroquine and pyrimethamine resistant Plasmodium falciparum 7G8 infected in human RBC assessed as parasite growth inhibition incubated for 72 hrs by SYBR Green dye based fluorescence assay; format: functional, organism-based; conditions: 7G8, Erythrocyte

## CCN(CC)CCCC(C)Nc1ccnc2cc(Cl)ccc12 (stereo unspecified) [CHLOROQUINE]
Hemozoin
  IC50: 19000 nM
Plasmodium falciparum [1]
  inhibition: Dde
Plasmodium falciparum [2]
  EC50: 21 nM
Plasmodium falciparum [3]
  Activity: Active
[4]
  CC50 at 72 h: > 30000 nM
Plasmodium falciparum [5]
  Activity: Active
Plasmodium falciparum [6]
  inhibition: Dde
Plasmodium falciparum [7]
  inhibition: Dde
Plasmodium falciparum [8]
  EC50: 14 nM
Plasmodium falciparum [9]
  inhibition: Dde

## Cc1ccccc1N(C)C(=O)C(c1cccnc1)N(Cc1cc(C(F)(F)F)ccc1F)C1CC1 (racemic)
[10]
  solubility kinetic: 1.5 µg/mL (≈ 3.18 µM)
Plasmodium falciparum [11]
  EC50: > 25000 nM
HepG2
  CC50: > 30000 nM
Plasmodium falciparum [12]
  EC50: 460 nM
[13]
  solubility kinetic: > 47 µg/mL
Plasmodium falciparum [8]
  EC50: 310 nM
Plasmodium falciparum [14]
  EC50: 60000 nM
Plasmodium berghei
  EC50: 7000 nM
[15]
  CLH: 548 µL/min/mg

## Cc1ccccc1-n1nnnc1C(c1cncnc1)N(Cc1cccc(C(F)(F)F)c1)C1CC1 (racemic)
[10]
  solubility kinetic: 1.5 µg/mL (≈ 3.22 µM)
Plasmodium falciparum [16]
  EC50: 2000 nM
Plasmodium falciparum [17]
  EC50: 2000 nM
Plasmodium falciparum [18]
  EC50: 1100 nM
Plasmodium falciparum [19]
  EC50: 830 nM
Hemozoin
  IC50: 310000 nM
Plasmodium falciparum [20]
  EC50: 4800 nM
Plasmodium falciparum [21]
  EC50: 2400 nM
Plasmodium falciparum [22]
  EC50: 460 nM
Plasmodium falciparum [23]
  Activity: Active
Plasmodium falciparum [24]
  EC50: 1600 nM
Plasmodium falciparum [25]
  EC50: 900 nM
Plasmodium falciparum [2]
  EC50: 1700 nM
Plasmodium falciparum [26]
  EC50: 2000 nM
Plasmodium falciparum [27]
  EC50: 1800 nM
[28]
  fold change (FC): 6
[4]
  CC50 at 72 h: 33000 nM
Plasmodium falciparum [12]
  EC50: 1800 nM
Plasmodium falciparum [29]
  EC50: 660 nM
[13]
  solubility kinetic: 1.5 µg/mL (≈ 3.22 µM)
Plasmodium falciparum [8]
  EC50: 400 nM
Plasmodium falciparum [30]
  EC50: 160 nM
